Measured values from different studies.
Each line is one published result; the experiments were not run side by side.
Target: STE20/SPS1-related proline-alanine-rich protein kinase (STK39, Homo sapiens, UniProt Q9UEW8)
Concentration: 1 µM

| SMILES | test | remaining binding [%] |
| --- | --- | --- |
| O=C(c1ccc(Nc2ncc(Cl)c(-c3cc4ccccc4s3)n2)cc1)N1CCC(N2CCCC2)CC1 | binding, competition with immobilised ligand | 36 |
| Nc1ncc2c(n1)-c1c([nH]c3ccc(C#CC4CC4)cc13)CCCC2 | binding, competition with immobilised ligand | 53 |
| CCN1CCN(Cc2ccc(C(=O)Nc3ccc(C)c(Oc4ccc5c(c4)CC(=O)N5)c3)cc2C(F)(F)F)CC1 | binding, competition with immobilised ligand | 68 |
| Cc1cc(NC(=O)c2cccc(S(F)(F)(F)(F)F)c2)cc(-n2ccn3nc(-c4cccnc4)cc23)c1 | cell-free assay, competition with immobilised ligand | 100 |
| c1cnn2ncc(-c3ccnc(N4CCC45COC5)n3)c2c1 | binding | 41 |
| O=C(NCc1ncc(C(F)(F)F)cc1Cl)c1ccc2c(c1)C1(CCS(=O)(=O)CC1)[C@H](C1CC1)N2S(=O)(=O)c1ccc(F)cc1 | cell-free assay, competition with immobilised ligand | 84 |
| N[C@@H]1CCN(c2nccc(-c3cnn4ncccc34)n2)C1 | binding | 100 |
| O=C(NCCCN1CCOCC1)c1ccc(Nc2nccc(-c3cc4ccccc4s3)n2)cc1 | binding, competition with immobilised ligand | 73 |
| COc1cc(-c2cn(C3CCc4ccccc4N(CC(F)(F)F)C3=O)nn2)ccc1-n1ccc(C)n1 (stereo not drawn) | cell-free assay, competition with immobilised ligand | 98 |
| C[C@H]1CCN(c2nccc(-c3cnn4ncccc34)n2)C1 | binding | 62 |
| CNC(=O)[C@@H]1CC[C@@H](n2c(-c3ccc4cnccc4c3)nc3ccc(C(=O)NCc4cccc(C(N)=O)c4)cc32)C1 | binding, competition with immobilised ligand | 100 |
| O=C(NCC1CCOCC1)c1n[nH]cc1NC(=O)c1c(F)cccc1F | binding, competition with immobilised ligand | 96 |
| CN(C)c1nccc(-c2cnc3ncccn23)n1 | binding | 51 |
| Cc1cnc(Nc2ccc(C(=O)N3CCC(N4CCCC4)CC3)cc2)nc1-c1cc2ccccc2s1 | binding, competition with immobilised ligand | 53 |
| COc1ccnn2ncc(-c3ccnc(N(C)C)n3)c12 | binding | 49 |
| Cc1nc(C2CCN(C(=O)c3ccc(OC(F)(F)F)cc3N)CC2)c2ncc(N3CCN(C)CC3)cc2n1 | cell-free assay, competition with immobilised ligand | 100 |
| F[C@@H]1CCN(c2nccc(-c3cnn4ncccc34)n2)C1 | binding | 57 |
| CN(C)c1ncnc(-c2ccc3nc(Nc4cc(CN5CCN(C(=O)CC(F)(F)F)CC5)ccn4)[nH]c3c2)c1Cl | cell-free assay, competition with immobilised ligand | 69 |
| C=CC(=O)N1CCC(C(=O)NCC(=O)N2CCN(c3nc(-c4cnc(N)nc4C(F)F)nc(N4CCOCC4)n3)CC2)CC1 | binding, competition with immobilised ligand | 76 |
| O=C(Nc1cccnn1)N1CCC(=Cc2cccc(Oc3ccc(C(F)(F)F)cn3)c2)CC1 | cell-free assay, competition with immobilised ligand | 100 |
| COc1cnc(Nc2cccc(S(N)(=O)=O)c2)nc1N1CCN(c2ccccc2)CC1 | binding, competition with immobilised ligand | 75 |
